Data set [1] has as its system Hepatocyte. Nature of the data set: Unbound intrinsic clearance in human hepatocytes assessed as 3'-hydroxy repaglinide formation measured per 10^6 cells at 0.5 to 150 uM by LC-MS/MS method. It counts as ADME, cell-based.
In data set [2] the test system is Liver microsome. Nature of the data set: Unbound intrinsic clearance in human liver microsomes assessed as 3'-hydroxy repaglinide formation measured per mg of protein at 0.5 to 150 uM by LC-MS/MS method. It is filed as ADME. A digest of the protocol:
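Pooled HLM, 0.3 mg/ml, in 0.1 M phosphate pH 7.4 with 10 mM MgCl2 and NADPH regenerating system. Repaglinide at 8 levels, 0.5-150 μM; 37°C, 10 min. Metabolites by LC-MS/MS against authentic standards; fu_inc 0.85. Duplicates on three occasions.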

The target in data set [3] is T1, Cytochrome P450 3A4 (Homo sapiens, UniProt P08684). Nature of the data set: Unbound intrinsic clearance in human recombinant CYP3A4 expressed in insect cells assessed as enzyme-mediated 3'-hydroxy repaglinide formation per nanomole of protein at 0.5 to 150 uM by LC-MS/MS method. It is filed as ADME.
Data set [4] has as its system Hepatocyte. The data set is described as follows: Drug metabolism in human hepatocytes assessed as 2-despiperidyl-2-amino repaglinide formation measured per 10^6 cells at 0.5 to 150 uM by LC-MS/MS method. It is filed as ADME, cell-based.
For data set [5], the target named is T1, Cytochrome P450 3A4. The data set is described as follows: Fraction metabolism via CYP3A4 in human hepatic S9 fraction. It is filed as ADME, Liver.
A further data set deals with T2, Cytochrome P450 2C8 (Homo sapiens, UniProt P10632).
T2 sequence (P10632 whole entry): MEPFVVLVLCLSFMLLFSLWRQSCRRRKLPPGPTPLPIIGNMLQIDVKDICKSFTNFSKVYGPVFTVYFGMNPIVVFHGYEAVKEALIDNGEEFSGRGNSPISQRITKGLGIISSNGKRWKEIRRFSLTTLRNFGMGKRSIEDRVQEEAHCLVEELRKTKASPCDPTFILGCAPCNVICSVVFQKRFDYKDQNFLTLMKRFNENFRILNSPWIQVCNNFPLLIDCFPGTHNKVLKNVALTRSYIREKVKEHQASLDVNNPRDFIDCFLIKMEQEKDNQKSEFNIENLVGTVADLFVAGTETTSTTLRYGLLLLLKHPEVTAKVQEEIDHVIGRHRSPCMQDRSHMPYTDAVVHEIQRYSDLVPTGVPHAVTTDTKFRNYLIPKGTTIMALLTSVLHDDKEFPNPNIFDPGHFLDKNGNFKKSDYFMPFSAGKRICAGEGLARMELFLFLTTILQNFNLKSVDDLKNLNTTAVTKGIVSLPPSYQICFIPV
The data set is described as follows: Fraction metabolism via CYP2C8 in human liver microsomes. It is filed as ADME.

A short description of data set [6]: Fraction metabolism via UGT in human liver microsomes. It is filed as ADME.
The species named for data set [7] is Homo sapiens. Nature of the data set: Drug metabolism in human patient assessed as fold change in metabolite M2/M1 AUC ratio at 0.25 mg co-treated with telithromycin and montelukast relative to telithromycin and montelukast non-treated patient. It counts as ADME, organism-based. The settings on record: in vivo.
The species named for data set [8] is Homo sapiens. The data set is described as follows: Drug metabolism in human patient assessed as fold change in metabolite M2/M4 AUC ratio at 0.25 mg co-treated with telithromycin and montelukast relative to telithromycin and montelukast non-treated patient. It is filed as ADME, organism-based. The settings on record: in vivo.
A short description of data set [9]: Drug metabolism in human hepatocytes assessed as 2-despiperidyl-2-amino repaglinide formation by LC-MS/MS method. It counts as ADME, cell-based, Hepatocyte.
A short description of data set [10]: Unbound intrinsic clearance in human hepatic S9 fraction assessed as 2-despiperidyl-2-amino repaglinide formation measured per mg of protein at 0.5 to 150 uM by LC-MS/MS method. The settings on record: s9, 150 µM. It is filed as ADME, tissue-based, Liver.
A short description of data set [11]: Drug metabolism in human hepatic S9 fraction assessed as glucuronide formation measured per mg of protein at 0.5 to 150 uM by LC-MS/MS method. It counts as ADME, Liver. The conditions noted are these: s9, 150 µM.
The test system of data set [12] is Liver microsome. The data set is described as follows: Drug metabolism in human liver microsomes assessed as 2-despiperidyl-2-(5-carboxypentylamine) repaglinide formation measured per mg of protein at 0.5 to 150 uM by LC-MS/MS method. It is filed as ADME.
Data set [13] has as its system Liver microsome. Nature of the data set: Drug metabolism in human liver microsomes assessed as 2-despiperidyl-2-(5-carboxypentylamine) repaglinide formation by LC-MS/MS method. It is filed as ADME.

Structures are written as SMILES.

T1 sequence (P08684 whole entry): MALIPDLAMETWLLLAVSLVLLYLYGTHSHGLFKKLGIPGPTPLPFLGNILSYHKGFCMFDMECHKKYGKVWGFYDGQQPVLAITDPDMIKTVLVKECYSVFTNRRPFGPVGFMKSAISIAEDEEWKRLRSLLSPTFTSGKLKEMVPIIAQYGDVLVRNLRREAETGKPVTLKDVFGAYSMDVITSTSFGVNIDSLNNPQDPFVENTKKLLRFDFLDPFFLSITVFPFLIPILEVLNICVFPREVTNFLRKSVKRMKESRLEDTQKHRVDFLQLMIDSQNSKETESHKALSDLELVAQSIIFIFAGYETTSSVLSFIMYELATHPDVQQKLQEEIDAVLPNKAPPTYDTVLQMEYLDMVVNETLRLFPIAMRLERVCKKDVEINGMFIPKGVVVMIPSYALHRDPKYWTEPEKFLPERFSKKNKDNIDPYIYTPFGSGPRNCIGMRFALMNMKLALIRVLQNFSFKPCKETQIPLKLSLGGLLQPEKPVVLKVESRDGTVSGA

Consider `CCOc1cc(CC(=O)N[C@@H](CC(C)C)c2ccccc2N2CCCCC2)ccc1C(=O)O` [REPAGLINIDE], for which the CL free in the data set on Hepatocyte [1] was 2.4 uL/min/10^6cells; in the data set with Liver microsome [2], 18 µL/min/mg; at Cytochrome P450 3A4 [3] it was 2 µL/min/nmol; in [10], 0.76 µL/min/mg. Further, the Vmax with Hepatocyte [4] is listed as 23 pmol/min/10^6cells; in data set [11] it was 46 pmol/min/mg; in the data set on Liver microsome [12], 28 pmol/min/mg. The Fm on Cytochrome P450 3A4 [5] was found to be 0.39; at Cytochrome P450 2C8 it was 0.63; in data set [6], 0.19. Besides, the entries for the “fold change (FC)” value in the data set listed under Homo sapiens [7] and in the data set listed under Homo sapiens [8] were 4.3 and 0.82, respectively. In addition, the values for the Michaelis constant (Km) (in data set [9]; in the data set on Liver microsome [13]) were 58 µM and 24 µM, respectively.
